Experimental data: ChEMBL document CHEMBL1144570, “C6-(N,N-butyl-methyl-heptanamide) derivatives of estrone and estradiol as inhibitors of type 1 17beta-hydroxysteroid dehydrogenase: Chemical synthesis and biological evaluation” (2007)
Calls of active or inactive are those of the source. The rule behind the calls is not given here.

target: T1, 17-beta-hydroxysteroid dehydrogenase type 1 (Homo sapiens) (UniProt P14061); assay: Inhibition of 17beta-HSD1 over-expressed in intact T47D cells at 10 uM; format: cell-based; details: not given
T1 sequence (whole entry): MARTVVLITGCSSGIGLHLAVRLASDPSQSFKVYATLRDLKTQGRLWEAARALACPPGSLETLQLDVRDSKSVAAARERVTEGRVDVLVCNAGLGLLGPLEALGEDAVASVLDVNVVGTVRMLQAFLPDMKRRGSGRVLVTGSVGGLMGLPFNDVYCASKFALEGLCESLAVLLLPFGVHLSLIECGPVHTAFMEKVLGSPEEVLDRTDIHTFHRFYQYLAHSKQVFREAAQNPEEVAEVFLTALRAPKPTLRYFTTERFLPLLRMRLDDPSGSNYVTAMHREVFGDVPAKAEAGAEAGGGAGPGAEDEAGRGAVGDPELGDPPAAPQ
In short: (§1)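 Intact T-47D cells, which express endogenous type 1 17β-HSD, were seeded at 3×10^4 cells/well in proliferation assay medium. After 48 h, [4-14C]-E1 (60 nM) and inhibitor in ethanol (0.5% v/v) were added in fresh medium for 24 h. Labelled E1 and E2 were extracted and quantified. Values are the mean of two experiments in triplicate, SD < ±5%.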

inhibition [%]	SMILES
95	CCCCN(C)C(=O)CCCCCS[C@@H]1C[C@@H]2[C@H](CC[C@]3(C)[C@@H](O)CC[C@@H]23)c2ccc(O)cc21
95	CCCCN(C)C(=O)CCCCCC[C@@H]1C[C@@H]2[C@H](CC[C@]3(C)[C@@H](O)CC[C@@H]23)c2ccc(O)cc21
74	CCCCN(C)C(=O)CCCCCC[C@H]1C[C@@H]2[C@H](CC[C@]3(C)[C@@H](O)CC[C@@H]23)c2ccc(O)cc21

system: T47D; assay: Increase in cell growth of estrogen-starved ER expressing T47D cells at 0.01 uM relative to control after 10 days; format: functional, Homo sapiens; details: not given
In short: (§2)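 Cells were moved to medium with insulin (50 ng/mL) and 5% dextran-coated charcoal-treated FBS to remove estrogens, then seeded at 3000 cells/well. After 48 h, inhibitor dilutions in growth medium were added, with medium replaced every 2 days. Cells were grown 10 days in triplicate. Growth was read with the CellTiter 96 AQueous assay and expressed as % of control (100%).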

SMILES	Activity
CCCCN(C)C(=O)CCCCCS[C@@H]1C[C@@H]2[C@H](CC[C@]3(C)[C@@H](O)CC[C@@H]23)c2ccc(O)cc21	2.3

target: T1, 17-beta-hydroxysteroid dehydrogenase type 1 (Homo sapiens); assay: Inhibition of 17beta-HSD1 over-expressed in homogenated HEK293 cells at 0.1 uM; format: cell-based; details: not given
In short: (§3)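 Homogenate of HEK-293 cells overexpressing type 1 17β-HSD. Reductive conversion of E1 (100 nM) to E2 with NADH cofactor. Percent inhibition from one run in triplicate, SD < ±5%.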

inhibition [%]	SMILES
33	CCCCN(C)C(=O)CCCCCS[C@@H]1C[C@@H]2[C@H](CC[C@]3(C)[C@@H](O)CC[C@@H]23)c2ccc(O)cc21
15	CCCCN(C)C(=O)CCCCCC[C@@H]1C[C@@H]2[C@H](CC[C@]3(C)[C@@H](O)CC[C@@H]23)c2ccc(O)cc21
9	CCCCN(C)C(=O)CCCCCC[C@H]1C[C@@H]2[C@H](CC[C@]3(C)[C@@H](O)CC[C@@H]23)c2ccc(O)cc21

target: T2, 3-keto-steroid reductase/17-beta-hydroxysteroid dehydrogenase 7 (Homo sapiens) (UniProt P56937); assay: Inhibition of 17beta-HSD7 over-expressed in intact HEK293 cells at 1 uM; format: cell-based; details: not given
T2 sequence (whole entry): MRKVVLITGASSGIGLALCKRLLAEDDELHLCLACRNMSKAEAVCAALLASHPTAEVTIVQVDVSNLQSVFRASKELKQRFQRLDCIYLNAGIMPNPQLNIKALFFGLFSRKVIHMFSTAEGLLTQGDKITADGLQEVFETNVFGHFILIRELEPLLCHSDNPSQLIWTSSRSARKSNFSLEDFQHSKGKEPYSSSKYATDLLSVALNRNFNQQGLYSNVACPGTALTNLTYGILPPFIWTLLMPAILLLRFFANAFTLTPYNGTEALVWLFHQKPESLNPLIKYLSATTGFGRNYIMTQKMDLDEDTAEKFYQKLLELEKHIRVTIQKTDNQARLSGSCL
In short: (§4)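 Intact transfected HEK-293 cells expressing type 7 17β-HSD. Inhibition of reductive conversion of E1 (60 nM) to E2. One run in triplicate, SD < ±5%.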

inhibition [%]	SMILES
9	CCCCN(C)C(=O)CCCCCS[C@@H]1C[C@@H]2[C@H](CC[C@]3(C)[C@@H](O)CC[C@@H]23)c2ccc(O)cc21
0	CCCCN(C)C(=O)CCCCCC[C@@H]1C[C@@H]2[C@H](CC[C@]3(C)[C@@H](O)CC[C@@H]23)c2ccc(O)cc21
11	CCCCN(C)C(=O)CCCCCC[C@H]1C[C@@H]2[C@H](CC[C@]3(C)[C@@H](O)CC[C@@H]23)c2ccc(O)cc21

target: T1, 17-beta-hydroxysteroid dehydrogenase type 1 (Homo sapiens); assay: Inhibition of 17beta-HSD1 over-expressed in intact HEK293 cells at 0.1 uM; format: cell-based; details: not given
In short: (§5)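 Transfected HEK-293 cells expressing type 1 17β-HSD were plated at 5000 cells/well. Inhibitors were added in ethanol and incubated 24 h. [4-14C]-E1 (60 nM) was then added for 15 min. Labelled E1 and E2 were extracted from the medium and quantified. Values are the mean of five experiments in quadruplicate, SD < ±8%.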

inhibition [%]	SMILES
11	CCCCN(C)C(=O)CCCCCS[C@@H]1C[C@@H]2[C@H](CC[C@]3(C)[C@@H](O)CC[C@@H]23)c2ccc(O)cc21
11	CCCCN(C)C(=O)CCCCCC[C@@H]1C[C@@H]2[C@H](CC[C@]3(C)[C@@H](O)CC[C@@H]23)c2ccc(O)cc21
3	CCCCN(C)C(=O)CCCCCC[C@H]1C[C@@H]2[C@H](CC[C@]3(C)[C@@H](O)CC[C@@H]23)c2ccc(O)cc21

system: T47D; assay: Increase in cell growth of estrogen-starved ER expressing T47D cells at 0.1 uM relative to control after 10 days; format: functional, Homo sapiens; details: not given; in short: as §2

SMILES	Activity
CCCCN(C)C(=O)CCCCCS[C@@H]1C[C@@H]2[C@H](CC[C@]3(C)[C@@H](O)CC[C@@H]23)c2ccc(O)cc21	2.3

target: T1, 17-beta-hydroxysteroid dehydrogenase type 1 (Homo sapiens); assay: Inhibition of 17beta-HSD1 overexpressed in homogenated HEK293 cells at 1 uM; format: cell-based; details: not given; in short: as §3

inhibition [%]	SMILES
74	CCCCN(C)C(=O)CCCCCS[C@@H]1C[C@@H]2[C@H](CC[C@]3(C)[C@@H](O)CC[C@@H]23)c2ccc(O)cc21
46	CCCCN(C)C(=O)CCCCCC[C@@H]1C[C@@H]2[C@H](CC[C@]3(C)[C@@H](O)CC[C@@H]23)c2ccc(O)cc21
17	CCCCN(C)C(=O)CCCCCC[C@H]1C[C@@H]2[C@H](CC[C@]3(C)[C@@H](O)CC[C@@H]23)c2ccc(O)cc21

target: T1, 17-beta-hydroxysteroid dehydrogenase type 1 (Homo sapiens); assay: Inhibition of 17beta-HSD1 over-expressed in intact T47D cells at 0.1 uM; format: cell-based; details: not given; in short: as §1

inhibition [%]	SMILES
31	CCCCN(C)C(=O)CCCCCS[C@@H]1C[C@@H]2[C@H](CC[C@]3(C)[C@@H](O)CC[C@@H]23)c2ccc(O)cc21
29	CCCCN(C)C(=O)CCCCCC[C@@H]1C[C@@H]2[C@H](CC[C@]3(C)[C@@H](O)CC[C@@H]23)c2ccc(O)cc21
9	CCCCN(C)C(=O)CCCCCC[C@H]1C[C@@H]2[C@H](CC[C@]3(C)[C@@H](O)CC[C@@H]23)c2ccc(O)cc21

target: T1, 17-beta-hydroxysteroid dehydrogenase type 1 (Homo sapiens); assay: Inhibition of 17beta-HSD1 over-expressed in intact T47D cells at 1 uM; format: cell-based; details: not given; in short: as §1

inhibition [%]	SMILES
82	CCCCN(C)C(=O)CCCCCS[C@@H]1C[C@@H]2[C@H](CC[C@]3(C)[C@@H](O)CC[C@@H]23)c2ccc(O)cc21
82	CCCCN(C)C(=O)CCCCCC[C@@H]1C[C@@H]2[C@H](CC[C@]3(C)[C@@H](O)CC[C@@H]23)c2ccc(O)cc21
21	CCCCN(C)C(=O)CCCCCC[C@H]1C[C@@H]2[C@H](CC[C@]3(C)[C@@H](O)CC[C@@H]23)c2ccc(O)cc21

system: T47D; assay: Increase in cell growth of estrogen-starved ER expressing T47D cells at 1 uM relative to control after 10 days; format: functional, cell-based; details: Homo sapiens; in short: as §2

SMILES	Activity
CCCCN(C)C(=O)CCCCCS[C@@H]1C[C@@H]2[C@H](CC[C@]3(C)[C@@H](O)CC[C@@H]23)c2ccc(O)cc21	Active

target: T1, 17-beta-hydroxysteroid dehydrogenase type 1 (Homo sapiens); assay: Inhibition of 17beta-HSD1 over-expressed in intact HEK293 cells at 1 uM; format: cell-based; details: not given; in short: as §5

inhibition [%]	SMILES
45	CCCCN(C)C(=O)CCCCCS[C@@H]1C[C@@H]2[C@H](CC[C@]3(C)[C@@H](O)CC[C@@H]23)c2ccc(O)cc21
21	CCCCN(C)C(=O)CCCCCC[C@@H]1C[C@@H]2[C@H](CC[C@]3(C)[C@@H](O)CC[C@@H]23)c2ccc(O)cc21
11	CCCCN(C)C(=O)CCCCCC[C@H]1C[C@@H]2[C@H](CC[C@]3(C)[C@@H](O)CC[C@@H]23)c2ccc(O)cc21

target: T3, Very-long-chain 3-oxoacyl-CoA reductase (Homo sapiens) (UniProt Q53GQ0); assay: Inhibition of 17beta-HSD12 over-expressed in intact HEK293 cells at 1 uM; format: cell-based; details: not given
T3 sequence (whole entry): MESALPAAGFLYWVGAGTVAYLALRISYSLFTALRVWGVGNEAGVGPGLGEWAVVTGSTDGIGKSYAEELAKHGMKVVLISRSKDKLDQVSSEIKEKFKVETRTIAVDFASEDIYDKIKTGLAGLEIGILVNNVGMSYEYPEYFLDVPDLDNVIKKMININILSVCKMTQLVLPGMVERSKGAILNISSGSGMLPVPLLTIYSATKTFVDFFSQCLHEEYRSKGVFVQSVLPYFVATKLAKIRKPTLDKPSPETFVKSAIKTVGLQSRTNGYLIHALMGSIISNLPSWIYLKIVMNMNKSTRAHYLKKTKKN
In short: (§6)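 Transfected HEK-293 cells expressing type 12 17β-HSD were plated at 1.5×10^5 cells/well. Inhibitor in ethanol plus [4-14C]-E1 (60 nM) were added in fresh medium for 24 h. E1 to E2 conversion was quantified after steroid extraction. Values are the mean of two experiments in triplicate, SD < ±5%.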

inhibition [%]	SMILES
0	CCCCN(C)C(=O)CCCCCS[C@@H]1C[C@@H]2[C@H](CC[C@]3(C)[C@@H](O)CC[C@@H]23)c2ccc(O)cc21
1	CCCCN(C)C(=O)CCCCCC[C@@H]1C[C@@H]2[C@H](CC[C@]3(C)[C@@H](O)CC[C@@H]23)c2ccc(O)cc21
1	CCCCN(C)C(=O)CCCCCC[C@H]1C[C@@H]2[C@H](CC[C@]3(C)[C@@H](O)CC[C@@H]23)c2ccc(O)cc21

system: T47D; assay: Decrease in cell growth of estrogen-starved ER expressing T47D cells after 10 days relative to control; format: functional, cell-based; details: Homo sapiens; in short: as §2

SMILES	Activity
CCCCN(C)C(=O)CCCCCC[C@@H]1C[C@@H]2[C@H](CC[C@]3(C)[C@@H](O)CC[C@@H]23)c2ccc(O)cc21	Active

target: T3, Very-long-chain 3-oxoacyl-CoA reductase (Homo sapiens); assay: Inhibition of 17beta-HSD12 over-expressed in intact HEK293 cells at 10 uM; format: cell-based; details: not given; in short: as §6

inhibition [%]	SMILES
22	CCCCN(C)C(=O)CCCCCS[C@@H]1C[C@@H]2[C@H](CC[C@]3(C)[C@@H](O)CC[C@@H]23)c2ccc(O)cc21
30	CCCCN(C)C(=O)CCCCCC[C@@H]1C[C@@H]2[C@H](CC[C@]3(C)[C@@H](O)CC[C@@H]23)c2ccc(O)cc21
30	CCCCN(C)C(=O)CCCCCC[C@H]1C[C@@H]2[C@H](CC[C@]3(C)[C@@H](O)CC[C@@H]23)c2ccc(O)cc21

target: T2, 3-keto-steroid reductase/17-beta-hydroxysteroid dehydrogenase 7 (Homo sapiens); assay: Inhibition of 17beta-HSD7 over-expressed in intact HEK293 cells at 10 uM; format: cell-based; details: not given; in short: as §4

inhibition [%]	SMILES
25	CCCCN(C)C(=O)CCCCCS[C@@H]1C[C@@H]2[C@H](CC[C@]3(C)[C@@H](O)CC[C@@H]23)c2ccc(O)cc21
27	CCCCN(C)C(=O)CCCCCC[C@@H]1C[C@@H]2[C@H](CC[C@]3(C)[C@@H](O)CC[C@@H]23)c2ccc(O)cc21
24	CCCCN(C)C(=O)CCCCCC[C@H]1C[C@@H]2[C@H](CC[C@]3(C)[C@@H](O)CC[C@@H]23)c2ccc(O)cc21

target: T1, 17-beta-hydroxysteroid dehydrogenase type 1 (Homo sapiens); assay: Inhibition of 17beta-HSD1 over-expressed in intact HEK293 cells at 10 uM; format: cell-based; details: not given; in short: as §5

inhibition [%]	SMILES
63	CCCCN(C)C(=O)CCCCCS[C@@H]1C[C@@H]2[C@H](CC[C@]3(C)[C@@H](O)CC[C@@H]23)c2ccc(O)cc21
49	CCCCN(C)C(=O)CCCCCC[C@@H]1C[C@@H]2[C@H](CC[C@]3(C)[C@@H](O)CC[C@@H]23)c2ccc(O)cc21
15	CCCCN(C)C(=O)CCCCCC[C@H]1C[C@@H]2[C@H](CC[C@]3(C)[C@@H](O)CC[C@@H]23)c2ccc(O)cc21
